Active and inactive are the calls of the source. The calls are words filed in the database; no cut-off is given here.
Tests used:
Influenza B virus [1] = assay: Antiviral activity against Influenza B virus B/Yamagata/16/88(BY) infected in MDCK cells assessed as inhibition of virus-induced cytopathic effect after 40 hrs by Celltiter-Glo assay; assay type: functional, organism-based
How it was run: (§1)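 MDCK cells were seeded in 96-well plates, left overnight, then infected with influenza virus at MOI 0.1 and treated with the compound. After 40 h, viability was read by CellTiter-Glo luminescence. 1% DMSO (final) served as the negative control and oseltamivir phosphate as the positive control. IC50 is the concentration that inhibits virus-induced CPE by 50%, taken from dose-response curves in replicate independent experiments.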

Influenza B virus [2] = assay: Antiviral activity against Influenza B virus B/Sichuan/531/2018(BV) infected in MDCK cells assessed as inhibition of virus-induced cytopathic effect after 40 hrs by Celltiter-Glo assay; assay type: functional, organism-based; how it was run: as §1
Influenza A virus [3] = assay: Antiviral activity against Influenza A virus A/WSN/33 assessed as inhibition of virus-induced cytopathic effect after 40 hrs by Celltiter-Glo assay; assay type: functional, organism-based; settings: A/WSN/33, 40 h; how it was run: as §1
[4] = Selectivity index, ratio of CC50 for MDCK cells to IC50 for influenza A virus A/WSN/33; assay type: toxicity; settings: dog, read-out: Ratio CC50/IC50
How it was run: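 SI was calculated as CC50 (uninfected MDCK, 40 h CellTiter-Glo) divided by IC50 (50% inhibition of A/WSN/33 replication in MDCK, MOI 0.1, 40 h CellTiter-Glo).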

Influenza A virus [5] = assay: Antiviral activity against Influenza A virus A/Victoria/361/2011(H3N2) infected in MDCK cells assessed as inhibition of virus-induced cytopathic effect after 40 hrs by Celltiter-Glo assay; assay type: functional, organism-based; how it was run: as §1
Influenza B virus [6] = assay: Antiviral activity against Influenza B virus B/Massachusetts/2/2012(BV) infected in MDCK cells assessed as inhibition of virus-induced cytopathic effect after 40 hrs by Celltiter-Glo assay; assay type: functional, organism-based; how it was run: as §1
[7] = Cytotoxicity against dog MDCK cells assessed as reduction in cell viability measured after 40 hrs by Celltiter-Glo assay; assay type: cell-based, Canis lupus familiaris
How it was run: (§2)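 Uninfected MDCK cells were grown overnight in 96-well plates with 1% FBS. They were then exposed to increasing compound concentrations, or to a single 100 μM screen, for 40 h, and viability was read by CellTiter-Glo. CC50 is the concentration causing 50% death of uninfected cells.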

MDCK = assay: Cytotoxicity against dog MDCK cells assessed as reduction in cell viability at 100 uM measured after 40 hrs by Celltiter-Glo assay; assay type: cell-based, Canis lupus familiaris; how it was run: as §2
Influenza A virus [8] = assay: Antiviral activity against Influenza A virus A/WSN/33 infected in MDCK cells assessed as reduction in virus-induced cytopathic effect at 100 uM after 40 hrs by Celltiter-Glo assay; assay type: functional, organism-based
How it was run: (§3)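 This was a single-concentration screen at 100 μM in MDCK cells infected with A/WSN/33 at MOI 0.1. CPE protection was read by CellTiter-Glo after 40 h of incubation. The inhibition rate was expressed relative to 1% DMSO (final) negative control, with oseltamivir phosphate as the positive control. Experiments were run in triplicate.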

Influenza A virus [9] = assay: Antiviral activity against Influenza A virus A/WSN/33 infected in MDCK cells assessed as reduction in virus-induced cytopathic effect at 100 uM after 40 hrs by Celltiter-Glo assay relative to control; assay type: functional; settings: A/WSN/33, MDCK; how it was run: as §3

## CCOC(=O)C1=C[C@@H](OC(CC)CC)[C@H](NC(C)=O)[C@@H](N)C1 [OSELTAMIVIR PHOSPHATE]
Influenza B virus [1]
  IC50: 23.4 µM
Influenza B virus [2]
  IC50: > 100 µM
Influenza A virus [3]
  IC50: 1.82 µM
[4]
  selectivity ratio: > 54.9
Influenza A virus [5]
  IC50: > 100 µM
Influenza B virus [6]
  IC50: > 100 µM
[7]
  CC50 at 40 h: > 100 µM

## CC1(C)CC[C@]2(C(=O)NCc3cn([C@@H]4O[C@H](CO)[C@@H](O[C@@H]5O[C@H](CO)[C@H](O)[C@H](O)[C@H]5O)[C@H](O)[C@H]4O)nn3)CC[C@]3(C)C(=CC[C@@H]4[C@@]5(C)CC[C@H](O)C(C)(C)[C@@H]5CC[C@]43C)[C@@H]2C1
MDCK
  Activity: Non-Toxic

## CC(=O)OC[C@H]1O[C@@H](n2cc(CNC(=O)[C@]34CCC(C)(C)C[C@H]3C3=CC[C@@H]5[C@@]6(C)CC[C@H](O)C(C)(C)[C@@H]6CC[C@@]5(C)[C@]3(C)CC4)nn2)[C@H](OC(C)=O)[C@@H](OC(C)=O)[C@@H]1O[C@H]1O[C@H](COC(C)=O)[C@@H](O[C@H]2O[C@H](COC(C)=O)[C@@H](OC(C)=O)[C@H](OC(C)=O)[C@H]2OC(C)=O)[C@H](OC(C)=O)[C@H]1OC(C)=O
MDCK
  Activity: Non-Toxic
Influenza A virus [8]
  Activity: inactive

## C[C@@H]1O[C@@H](n2cc(CNC(=O)[C@]34CCC(C)(C)C[C@H]3C3=CC[C@@H]5[C@@]6(C)CC[C@H](O)C(C)(C)[C@@H]6CC[C@@]5(C)[C@]3(C)CC4)nn2)[C@H](O)[C@H](O)[C@H]1O
MDCK
  Activity: Toxic
Influenza A virus [9]
  inhibition at 100 µM: 75%

## CC1(C)CC[C@]2(C(=O)O)CC[C@]3(C)C(=CC[C@@H]4[C@@]5(C)CC[C@H](O)C(C)(C)[C@@H]5CC[C@]43C)[C@@H]2C1 [OLEANOLIC_ACID]
Influenza A virus [3]
  IC50: 72.2 µM
[4]
  selectivity ratio: > 1.38
[7]
  CC50 at 40 h: > 100 µM

## CC(=O)O[C@@H]1[C@@H](OC(C)=O)[C@H](n2cc(CNC(=O)[C@]34CCC(C)(C)C[C@H]3C3=CC[C@@H]5[C@@]6(C)CC[C@H](O)C(C)(C)[C@@H]6CC[C@@]5(C)[C@]3(C)CC4)nn2)OC[C@@H]1OC(C)=O
MDCK
  Activity: Non-Toxic

## CC(=O)O[C@@H]1[C@@H](OC(C)=O)[C@H](OC(C)=O)CO[C@H]1n1cc(CNC(=O)[C@]23CCC(C)(C)C[C@H]2C2=CC[C@@H]4[C@@]5(C)CC[C@H](O)C(C)(C)[C@@H]5CC[C@@]4(C)[C@]2(C)CC3)nn1
MDCK
  Activity: Non-Toxic

## CC(=O)OC[C@H]1O[C@@H](n2cc(CNC(=O)[C@]34CCC(C)(C)C[C@H]3C3=CC[C@@H]5[C@@]6(C)CC[C@H](O)C(C)(C)[C@@H]6CC[C@@]5(C)[C@]3(C)CC4)nn2)[C@H](OC(C)=O)[C@@H](OC(C)=O)[C@@H]1OC(C)=O
MDCK
  Activity: Non-Toxic

## CC1(C)CC[C@]2(C(=O)NCc3cn([C@@H]4O[C@H](CO)[C@@H](O[C@@H]5O[C@H](CO)[C@@H](O)[C@H](O)[C@H]5O)[C@H](O)[C@H]4O)nn3)CC[C@]3(C)C(=CC[C@@H]4[C@@]5(C)CC[C@H](O)C(C)(C)[C@@H]5CC[C@]43C)[C@@H]2C1
MDCK
  Activity: Non-Toxic

## CC(=O)OC[C@H]1O[C@@H](n2cc(CNC(=O)[C@]34CCC(C)(C)C[C@H]3C3=CC[C@@H]5[C@@]6(C)CC[C@H](O)C(C)(C)[C@@H]6CC[C@@]5(C)[C@]3(C)CC4)nn2)[C@H](OC(C)=O)[C@@H](OC(C)=O)[C@H]1OC(C)=O
MDCK
  Activity: Toxic
Influenza A virus [9]
  inhibition at 100 µM: 75%

## CC1(C)CC[C@]2(C(=O)NCc3cn([C@@H]4O[C@H](CO)[C@@H](O[C@H]5O[C@H](CO)[C@@H](O)[C@H](O)[C@H]5O)[C@H](O)[C@H]4O)nn3)CC[C@]3(C)C(=CC[C@@H]4[C@@]5(C)CC[C@H](O)C(C)(C)[C@@H]5CC[C@]43C)[C@@H]2C1
MDCK
  Activity: Non-Toxic

Source: ChEMBL document CHEMBL4359890, “Design, synthesis of oleanolic acid-saccharide conjugates using click chemistry methodology and study of their anti-influenza activity” (Eur J Med Chem, 2019)
